Measured values from ChEMBL document CHEMBL1156701, “Synthesis, potent anti-staphylococcal activity and QSARs of some novel 2-anilinobenzazoles” (2008).
≈ marks a conversion by molar mass, not a printed value.

Columns and labels:
Staphylococcus aureus [1] = assay: Antibacterial activity against methicillin-resistant Staphylococcus aureus ATCC 43300 after 18 hrs by macro broth dilution assay; format: functional; settings: for MIC: Staphylococcus aureus, ATCC 43300, 18 h
Method in brief: (§1)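 Compounds dissolved in 50% DMSO–water at 400 (stock); fourfold dilution with medium and inoculum gives 100 top concentration in first tube (12.5% DMSO, not scored). Inoculum: 4–5 colonies from overnight Tryptic Soy Agar in saline to 0.5 McFarland, diluted 1:100 in MHB (10⁶ CFU/ml); 1 mL added to 1 mL compound dilution in MHB. 35 °C, 18 h; MIC read. Agar diffusion pre-screen first.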

Staphylococcus aureus [2] = assay: Antibacterial activity against Staphylococcus aureus ATCC 25923 after 18 hrs by macro broth dilution assay; format: functional; settings: for MIC: Staphylococcus aureus, ATCC 25923, 18 h; method in brief: as §1

`Fc1cccc(Nc2nc3cc(Cl)ccc3[nH]2)c1` was tested, and the MIC (Staphylococcus aureus [1]) was 6.25 µg/mL (≈ 23.9 µM), the “log(1/C)” value (Staphylococcus aureus [2]) was 4.62 and the MIC (Staphylococcus aureus [2]) was 6.25 µg/mL (≈ 23.9 µM).
`Fc1ccc(Nc2nc3cc(Cl)ccc3[nH]2)c(F)c1` was tested, and the “log(1/C)” value (Staphylococcus aureus [1]) was 4.65, the MIC (Staphylococcus aureus [1]) was 6.25 µg/mL (≈ 22.3 µM) and the “log(1/C)” value (Staphylococcus aureus [2]) was 4.35. The MIC (Staphylococcus aureus [2]) was 12.5 µg/mL (≈ 44.7 µM).
For `FC(F)(F)c1cccc(Nc2nc3cc(Cl)ccc3[nH]2)c1`, the “log(1/C)” value (Staphylococcus aureus [1]) was 5.3, the MIC (Staphylococcus aureus [1]) was 1.56 µg/mL (≈ 5 µM) and the “log(1/C)” value (Staphylococcus aureus [2]) was 5.9. The MIC (Staphylococcus aureus [2]) was 0.39 µg/mL (≈ 1.25 µM).
For `[N-]=[N+]=Nc1ccc(Nc2nc3cc(Cl)ccc3[nH]2)cc1`, the “log(1/C)” value (Staphylococcus aureus [1]) was 4.66, the MIC (Staphylococcus aureus [1]) was 6.25 µg/mL (≈ 22 µM) and the “log(1/C)” value (Staphylococcus aureus [2]) was 4.96. For the same compound, the MIC (Staphylococcus aureus [2]) was 3.12 µg/mL (≈ 11 µM).
`Clc1ccc2[nH]c(Nc3ccc(Br)cc3)nc2c1` was tested, and the “log(1/C)” value (Staphylococcus aureus [1]) was 5.62, the MIC (Staphylococcus aureus [1]) was 0.78 µg/mL (≈ 2.42 µM) and the “log(1/C)” value (Staphylococcus aureus [2]) was 5.31. The MIC (Staphylococcus aureus [2]) was 1.56 µg/mL (≈ 4.84 µM).
In the case of `COc1ccc(Nc2nc3cc(Cl)ccc3[nH]2)cc1`, the MIC (Staphylococcus aureus [1]) is reported as 50 µg/mL (≈ 183 µM), the “log(1/C)” value (Staphylococcus aureus [2]) is reported as 3.74 and the MIC (Staphylococcus aureus [2]) is reported as 50 µg/mL (≈ 183 µM).
For `Fc1ccc(Nc2nc3cc(Cl)ccc3[nH]2)cc1Cl`, the MIC (Staphylococcus aureus [1]) was 1.56 µg/mL (≈ 5.27 µM), the “log(1/C)” value (Staphylococcus aureus [2]) was 5.28 and the MIC (Staphylococcus aureus [2]) was 1.56 µg/mL (≈ 5.27 µM).
For `FC(F)(F)c1cc(Nc2nc3cc(Cl)ccc3[nH]2)ccc1Cl`, the MIC (Staphylococcus aureus [1]) was 0.39 µg/mL (≈ 1.13 µM), the “log(1/C)” value (Staphylococcus aureus [2]) was 5.95 and the MIC (Staphylococcus aureus [2]) was 0.39 µg/mL (≈ 1.13 µM).
`Clc1ccc(Nc2nc3cc(Cl)ccc3[nH]2)cc1` was tested, and the “log(1/C)” value (Staphylococcus aureus [1]) was 5.25, the MIC (Staphylococcus aureus [1]) was 1.56 µg/mL (≈ 5.61 µM) and the “log(1/C)” value (Staphylococcus aureus [2]) was 4.95. For the same compound, the MIC (Staphylococcus aureus [2]) was 3.12 µg/mL (≈ 11.2 µM).
For `Clc1ccc2[nH]c(Nc3ccc(Cl)c(Cl)c3)nc2c1`, the MIC (Staphylococcus aureus [1]) was 0.39 µg/mL (≈ 1.25 µM), the “log(1/C)” value (Staphylococcus aureus [2]) was 5.9 and the MIC (Staphylococcus aureus [2]) was 0.39 µg/mL (≈ 1.25 µM).
`Clc1ccc(Nc2nc3cc(Cl)ccc3[nH]2)c(Cl)c1` was tested, and the MIC (Staphylococcus aureus [1]) was 0.39 µg/mL (≈ 1.25 µM), the “log(1/C)” value (Staphylococcus aureus [2]) was 5.9 and the MIC (Staphylococcus aureus [2]) was 0.39 µg/mL (≈ 1.25 µM).
In the case of `FC(F)(F)c1ccc(Cl)c(Nc2nc3cc(Cl)ccc3[nH]2)c1`, the MIC (Staphylococcus aureus [1]) is reported as 0.78 µg/mL (≈ 2.25 µM), the “log(1/C)” value (Staphylococcus aureus [2]) is reported as 5.65 and the MIC (Staphylococcus aureus [2]) is reported as 0.78 µg/mL (≈ 2.25 µM).
For `Clc1ccc(Oc2ccccc2Nc2nc3cc(Cl)ccc3[nH]2)cc1`, the MIC (Staphylococcus aureus [1]) was 1.56 µg/mL (≈ 4.21 µM), the “log(1/C)” value (Staphylococcus aureus [2]) was 5.38 and the MIC (Staphylococcus aureus [2]) was 1.56 µg/mL (≈ 4.21 µM).
`Fc1ccc2[nH]c(Nc3ccc(Cl)c(Cl)c3)nc2c1` was tested, and the MIC (Staphylococcus aureus [1]) was 1.56 µg/mL (≈ 5.27 µM), the “log(1/C)” value (Staphylococcus aureus [2]) was 5.28 and the MIC (Staphylococcus aureus [2]) was 1.56 µg/mL (≈ 5.27 µM).
For `Clc1ccc(Nc2nc3cc(Br)ccc3[nH]2)cc1Cl`, the “log(1/C)” value (Staphylococcus aureus [1]) was 6.28, the MIC (Staphylococcus aureus [1]) was 0.19 µg/mL (≈ 0.532 µM) and the “log(1/C)” value (Staphylococcus aureus [2]) was 6.55. It also gave an MIC (Staphylococcus aureus [2]) of 0.095 µg/mL (≈ 0.266 µM).
In the case of `O=[N+]([O-])c1ccc2[nH]c(Nc3ccc(Cl)c(Cl)c3)nc2c1`, the “log(1/C)” value (Staphylococcus aureus [1]) is reported as 5.32, the MIC (Staphylococcus aureus [1]) is reported as 1.56 µg/mL (≈ 4.83 µM) and the “log(1/C)” value (Staphylococcus aureus [2]) is reported as 5.62. For the same compound, the MIC (Staphylococcus aureus [2]) was 0.78 µg/mL (≈ 2.41 µM).
For `Clc1ccc(Nc2nc3cc(Cl)c(Cl)cc3[nH]2)cc1`, the MIC (Staphylococcus aureus [1]) was 0.39 µg/mL (≈ 1.25 µM), the “log(1/C)” value (Staphylococcus aureus [2]) was 5.9 and the MIC (Staphylococcus aureus [2]) was 0.39 µg/mL (≈ 1.25 µM).
With `O=[N+]([O-])c1ccc2[nH]c(Nc3ccc(Cl)cc3)nc2c1` the MIC (Staphylococcus aureus [1]) was 1.56 µg/mL (≈ 5.4 µM), the “log(1/C)” value (Staphylococcus aureus [2]) was 5.27 and the MIC (Staphylococcus aureus [2]) was 1.56 µg/mL (≈ 5.4 µM).
`Cc1cc2[nH]c(Nc3ccc(Cl)c(Cl)c3)nc2cc1Cl` was tested, and the MIC (Staphylococcus aureus [1]) was 0.39 µg/mL (≈ 1.19 µM), the “log(1/C)” value (Staphylococcus aureus [2]) was 5.92 and the MIC (Staphylococcus aureus [2]) was 0.39 µg/mL (≈ 1.19 µM).
With `FC(F)(F)c1ccc2[nH]c(Nc3ccc(Cl)c(Cl)c3)nc2c1` the MIC (Staphylococcus aureus [1]) was 0.19 µg/mL (≈ 0.549 µM), the “log(1/C)” value (Staphylococcus aureus [2]) was 6.26 and the MIC (Staphylococcus aureus [2]) was 0.19 µg/mL (≈ 0.549 µM).
With `N#Cc1ccc2[nH]c(Nc3ccc(Cl)c(Cl)c3)nc2c1` the MIC (Staphylococcus aureus [1]) was 1.56 µg/mL (≈ 5.15 µM), the “log(1/C)” value (Staphylococcus aureus [2]) was 5.28 and the MIC (Staphylococcus aureus [2]) was 1.56 µg/mL (≈ 5.15 µM).
For `COC(=O)c1ccc2[nH]c(Nc3ccc(Cl)c(Cl)c3)nc2c1`, the “log(1/C)” value (Staphylococcus aureus [1]) was 5.64, the MIC (Staphylococcus aureus [1]) was 0.78 µg/mL (≈ 2.32 µM) and the “log(1/C)” value (Staphylococcus aureus [2]) was 5.34. It also gave an MIC (Staphylococcus aureus [2]) of 1.56 µg/mL (≈ 4.64 µM).
For `Nc1ccc2[nH]c(Nc3ccc(Cl)c(Cl)c3)nc2c1`, the “log(1/C)” value (Staphylococcus aureus [1]) was 3.77, the MIC (Staphylococcus aureus [1]) was 50 µg/mL (≈ 171 µM) and the “log(1/C)” value (Staphylococcus aureus [2]) was 4.07. It also gave an MIC (Staphylococcus aureus [2]) of 25 µg/mL (≈ 85.3 µM).
`FC(F)(F)c1ccc(Nc2nc3cc(Cl)ccc3[nH]2)cc1` was tested, and the MIC (Staphylococcus aureus [1]) was 0.39 µg/mL (≈ 1.25 µM), the “log(1/C)” value (Staphylococcus aureus [2]) was 5.9 and the MIC (Staphylococcus aureus [2]) was 0.39 µg/mL (≈ 1.25 µM).
With `Fc1ccc(Nc2nc3cc(Cl)ccc3[nH]2)cc1` the “log(1/C)” value (Staphylococcus aureus [1]) was 4.32, the MIC (Staphylococcus aureus [1]) was 12.5 µg/mL (≈ 47.8 µM) and the “log(1/C)” value (Staphylococcus aureus [2]) was 4.92. The MIC (Staphylococcus aureus [2]) was 3.12 µg/mL (≈ 11.9 µM).
With `Clc1ccc(Nc2nc3ccccc3[nH]2)cc1Cl` the “log(1/C)” value (Staphylococcus aureus [1]) was 4.65, the MIC (Staphylococcus aureus [1]) was 6.25 µg/mL (≈ 22.5 µM) and the “log(1/C)” value (Staphylococcus aureus [2]) was 4.95. It also gave an MIC (Staphylococcus aureus [2]) of 3.12 µg/mL (≈ 11.2 µM).
With `FC(F)(F)Oc1ccc(Nc2nc3cc(Cl)ccc3[nH]2)cc1` the MIC (Staphylococcus aureus [1]) was 0.78 µg/mL (≈ 2.38 µM), the “log(1/C)” value (Staphylococcus aureus [2]) was 5.62 and the MIC (Staphylococcus aureus [2]) was 0.78 µg/mL (≈ 2.38 µM).
In the case of `Fc1cc(F)cc(Nc2nc3cc(Cl)ccc3[nH]2)c1`, the MIC (Staphylococcus aureus [1]) is reported as 1.56 µg/mL (≈ 5.58 µM), the “log(1/C)” value (Staphylococcus aureus [2]) is reported as 5.25 and the MIC (Staphylococcus aureus [2]) is reported as 1.56 µg/mL (≈ 5.58 µM).
`Clc1cc(Cl)cc(Nc2nc3cc(Cl)ccc3[nH]2)c1` was tested, and the MIC (Staphylococcus aureus [1]) was 0.39 µg/mL (≈ 1.25 µM), the “log(1/C)” value (Staphylococcus aureus [2]) was 5.9 and the MIC (Staphylococcus aureus [2]) was 0.39 µg/mL (≈ 1.25 µM).
In the case of `Clc1ccc(Nc2nc3cc(Cl)c(Cl)cc3[nH]2)cc1Cl`, the MIC (Staphylococcus aureus [1]) is reported as 0.39 µg/mL (≈ 1.12 µM), the “log(1/C)” value (Staphylococcus aureus [2]) is reported as 5.95 and the MIC (Staphylococcus aureus [2]) is reported as 0.39 µg/mL (≈ 1.12 µM).
In the case of `Clc1ccc(Nc2nc3cc(I)ccc3[nH]2)cc1Cl`, the MIC (Staphylococcus aureus [1]) is reported as 0.78 µg/mL (≈ 1.93 µM), the “log(1/C)” value (Staphylococcus aureus [2]) is reported as 5.71 and the MIC (Staphylococcus aureus [2]) is reported as 0.78 µg/mL (≈ 1.93 µM).
`CC1(C)S[C@@H]2[C@H](NC(=O)[C@H](N)c3ccccc3)C(=O)N2[C@H]1C(=O)O` [AMPICILLIN] gave an MIC (Staphylococcus aureus [1]) of 25 µg/mL (≈ 71.5 µM) and an MIC (Staphylococcus aureus [2]) of 0.78 µg/mL (≈ 2.23 µM).
`CC1(C)S[C@@H]2[C@H](NC(=O)[C@H](N)c3ccccc3)C(=O)N2[C@H]1C(=O)OCOC(=O)[C@@H]1N2C(=O)C[C@H]2S(=O)(=O)C1(C)C` [SULTAMICILLIN] showed an MIC (Staphylococcus aureus [1]) of 25 µg/mL (≈ 42 µM) and an MIC (Staphylococcus aureus [2]) of 0.78 µg/mL (≈ 1.31 µM).
